A selection: hits, their analogues and other compounds. The true share with any hit is near 2.3%.
TCR CD3 inh: blocks the human TCR-CD3 interaction; TAMRA-labeled TCR probe fluorescence, biochemical; inhibition, % at 9.4 µM; hit rate 0.37% among 360,000; AID 651800; in the data active means inhibition above about 19%;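 further: recombinant mutant TCR 2C K166C tagged with TAMRA read by polarization; 0% = receptor in buffer alone and 100% = receptor with positive control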
SIAE primary: human SIAE inhibition, primary screen; hit rate 0.69% among 370,000; inhibition, % at 9.66 µM; AID 1053197; Q9HAT2; SIAE FP-Rh probe binding, fluorescence polarization;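 active means inhibition above a cutoff: mean of compounds within the control limits plus 3 SD of those, cut at about 17% in these data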;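 further: 0% = plate median of compound wells and 100% = probe without SIAE protein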
pPAFAH FP inh: inhibitors of human plasma PAF acetylhydrolase (pPAFAH). Q13093. hit rate 1.5% among 330,000. AID 463082. recombinant pPAFAH, FP-rhodamine probe fluorescence polarization. inhibition, % at 3.39 µM;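 active means inhibition above the mean inhibition across the screen plus 3 SD, cut at about 25% in these data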;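 further: inhibitors block binding of the rhodamine activity-based probe so polarization drops; 0% = enzyme with DMSO and 100% = wells lacking pPAFAH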
HTRA1 inhibitor: blocks human HTRA1 serine peptidase | Q92743 | recombinant HTRA1, FP-rhodamine activity-based probe, fluorescence polarization | inhibition, % at 5.96 µM | hit rate 0.5% among 340,000; in the data active means inhibition above about 36%;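 further: 0% = enzyme with DMSO and 100% = wells lacking enzyme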
ABHD4 inh: inhibits mouse alpha/beta hydrolase domain 4 | Q8VD66 | purified mABHD4, FP-Rh probe fluorescence polarization | inhibition, % at 8.92 µM | hit rate 0.54% among 370,000;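 active means inhibition exceeding the mean over every tested compound plus 3 SD, cut at about 30% in these data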;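 further: 0% = plate median of compound wells and 100% = S159A mutant with DMSO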
Target sequence (Q8VD66 whole entry, looked up, the tested form may be a part): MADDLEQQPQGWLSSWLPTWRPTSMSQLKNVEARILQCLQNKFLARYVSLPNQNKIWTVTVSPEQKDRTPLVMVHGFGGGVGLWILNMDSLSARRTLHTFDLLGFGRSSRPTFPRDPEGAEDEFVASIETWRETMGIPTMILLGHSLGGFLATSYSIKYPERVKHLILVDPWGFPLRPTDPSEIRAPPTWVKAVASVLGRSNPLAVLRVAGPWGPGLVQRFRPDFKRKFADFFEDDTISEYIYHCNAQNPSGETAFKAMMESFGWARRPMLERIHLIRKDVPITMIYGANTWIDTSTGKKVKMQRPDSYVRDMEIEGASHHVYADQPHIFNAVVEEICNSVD
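assay system = mABHD4 protein | compound dosing = single nominal dose of 8.92 µM, 0.89% DMSO final | read-out basis = percent inhibition of probe binding, normalized to plate controls | schedule = Enzyme–compound pre-incubation 45 min, then probe 60 min, both 25 °C | detection = fluorescence polarization, excitation 525 nm, emission 598 nm, BODIPY TMR filters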
mABHD4 conf: confirmation of mouse ABHD4 inhibitors | shares compounds with ABHD4 inh | purified mABHD4, FP-Rh probe fluorescence polarization | inhibition, % at 8.92 µM | hit rate 55% among 1,800;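 active means mean inhibition across replicates above the hit cutoff set in the primary screen, cut at about 30% in these data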;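 further: 0% = wild-type ABHD4 with DMSO and 100% = catalytically dead S159A mutant with DMSO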
* marks the source's active call; other numbers are inactive results; . = no result shown; ! = not active in a repeat.

SMILES	TCR CD3 inh	SIAE primary	pPAFAH FP inh	HTRA1 inhibitor	ABHD4 inh	mABHD4 conf
Cc1ccccc1-c1csc(C(O)c2ccccc2)n1 (stereo not drawn)	-8	-3	.	.	-23	.
CSc1nnc(-c2ccco2)c(-c2ccco2)n1	14	14	31*	20	40*	46*
O=C(O)c1ccc2c(c1)C(=O)N(c1ccc(Nc3ccccc3)cc1)C2=O	-1	8	.	13	31*	18
CCCCCCSc1cc(-c2nc3cc(C)ccn3c2NCCCC)ccc1OC	2	12	18	-4	37*!	57*
Nc1[nH]c(C(=O)c2ccccc2)c(-c2ccc3c(c2)OCO3)c1C(=O)NCCc1c[nH]c2ccccc12	3	13	.	.	33*	39*
COc1ccccc1N(C(C)=O)C1=C(Cl)C(=O)c2ccccc2C1=O	3	6	.	23	39*	46*
CCC(CC)C(C(=O)NCc1ccccc1)N1CCN(C(=O)C2CCCO2)CC1 (stereo not drawn)	-2	1	.	.	4	.
CCN(CC)S(=O)(=O)c1ccc(N2CCOCC2)c(NC(=O)c2cccc3c(=O)c(C)c(-c4ccccc4)oc23)c1	-5	-18	6	-42	33*	37*
O=C(CCN1C(=O)C2C3C=CC(C3)C2C1=O)NC1CCCCC1 (stereo not drawn)	7	-2	1	-3	88*	0
Nc1ccc2cc3ccc(N)cc3nc2c1	.	11	.	.	32*	28
CCOC(=O)N1CCN(C(=O)C[C@H]2C[C@@]3(C(=O)OC)C(=C[C@H](COCc4ccccc4)O[C@@H]3C)N(CCc3ccc(OC)c(OC)c3)C2=O)CC1	.	-2	.	.	2	.
COc1ccc(Cn2ccc3ccc(-c4ccc5ccn(C(=O)c6ccccc6OC)c5c4)cc32)cc1	.	-19	.	.	-6	.
C=CCN1[C@H](C)COc2cccc(N3CCSCC3)c2S1(=O)=O	.	-4	.	.	-2	.
CCOC(=O)C1Nc2ccc(C)cc2C2C=CCC12 (stereo not drawn)	0	9	22	34	22	.
CCOc1ccc(C2=Nn3c(nnc3-c3ccccc3OC)SC2)cc1	4	5	0	-24	-3	.
CCC(=O)N(Cc1ccco1)c1nc(-c2cc(OC)ccc2OC)cs1	-3	2	6	8	49*	58*
O=C(Nc1ncccc1O)c1c(O)c2ccccc2[nH]c1=O	2	8	5	2	39*	12
COc1ccc(CCN(Cc2cccs2)S(=O)(=O)c2ccccc2)cc1OC	.	-4	.	.	-5	.
Cc1cc(C)cc(-c2c(C(=O)c3ccccc3)[nH]c(N)c2C(=O)NCCc2c[nH]c3ccccc23)c1	.	4	.	.	29	.
COc1ccc(S[C@]2(C(=O)N(C)C)CC(=O)N(C(=O)Nc3ccc(C)c(Cl)c3)[C@@H]2c2ccc(OC)cc2)cc1	.	-2	.	.	-17	.
CN(c1ccc(O)cc1)c1nc(O)c(C2=c3ccccc3=NC2=O)s1	-3	2	2	7	43*	65*
COC1=C(OC)C(=O)C(Sc2ccc3ccccc3c2)=CC1=O	4	11	.	6	57*	102*
O=C(O)c1ccc(Nc2ccc(Cl)c(Cl)c2)c([N+](=O)[O-])c1	-4	10	.	-6	44*	62*
Cc1ccc(S(=O)(=O)NCCCC(=O)O)cc1	9	5	1	1	4	.
C=CCOC(=O)N1CCN(C(=O)c2ccc3c(c2)nc(C)n3C2CCCC2)CC1	.	3	.	.	2	.
SMILES	TCR CD3 inh	SIAE primary	pPAFAH FP inh	HTRA1 inhibitor	ABHD4 inh	mABHD4 conf
COc1cccc(NC(=O)CSc2nc3c(c(-c4ccco4)c2C#N)CCCC3)c1	-5	5	3	-9	-4	.
Cc1cc(C)cc(NC(=O)CSc2nnc(-c3ccccc3)n2N)c1	9	-4	-2	-2	-16	.
CN(C)/C=C/c1oc2ccc(O)cc2c1[N+](=O)[O-]	1	-2	18	4	32*	5
CCCCNC(=O)C(NC(=O)Cc1cc(C(F)(F)F)cc(C(F)(F)F)c1)C(=O)c1ccccc1 (stereo not drawn)	-6	4	.	.	2	.
O=C(N1CCC(C(O)(c2ccccc2)c2ccccc2)CC1)n1ncc(C(O)(c2ccccc2)c2ccccc2)n1	.	-7	.	.	70*	68*
O=C(OCC#CCSc1nnc(-c2ccccc2F)o1)c1ccc(F)cc1	.	7	.	.	-10	.
